From ChEMBL document CHEMBL1255198, “Expanding the diversity of allosteric bcr-abl inhibitors” (J Med Chem, 2010)

assay: Cytotoxicity against mouse BA/F3 cells; type: cell-based; conditions: BaF3
Method in brief: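 Parental IL-3-dependent murine Ba/F3 cells grown at 37 °C, 5% CO₂ in RPMI 1640 with 10% FBS, 1% L-glutamine and 10% WEHI-conditioned medium as IL-3 source. Growth after 48 h read by CellTiter-Glo luminescence.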

Row | SMILES | EC50 [µM]
1 | NS(=O)(=O)c1cccc(-c2cc(Nc3ccc(OC(F)(F)F)cc3)ncn2)c1 | > 10
2 | NC(=O)c1ccc(Cn2ncc3c(Nc4ccc(OC(F)(F)F)cc4)ncnc32)cc1 | > 10
3 | Cc1nc(C)c(Cn2ncc3c(Nc4ccc(OC(F)(F)F)cc4)ncnc32)s1 | > 10
4 | FC(F)(F)Oc1ccc(Nc2ccnc(NCCN3CCOCC3)n2)cc1 | > 10
5 | FC(F)(F)Oc1ccc(Nc2ncnc3[nH]ncc23)cc1 | > 10
6 | FC(F)(F)Oc1ccc(Nc2nccc(NCCN3CCOCC3)n2)cc1 | > 10
7 | Cc1c(-c2cc(Nc3ccc(OC(F)(F)F)cc3)ncn2)cnn1-c1ccccc1 | > 10
8 | Cn1ccc2c(Nc3ccc(OC(F)(F)F)cc3)ncnc21 | > 10
9 | FC(F)(F)Oc1ccc(CNc2cc(NCCN3CCOCC3)ncn2)cc1 | > 10
10 | COc1ccc(Cn2ccc3c(Nc4ccc(OC(F)(F)F)cc4)ncnc32)cc1 | > 10
11 | CN(c1ccc(OC(F)(F)F)cc1)c1cc(NCCN2CCOCC2)ncn1 | > 10
12 | NC(=O)c1ccc(-c2cc(Nc3ccc(OC(F)(F)F)cc3)ncn2)cc1 | > 10
13 | CS(=O)(=O)Nc1ccc(-c2cc(Nc3ccc(OC(F)(F)F)cc3)ncn2)cc1 | 2.21
14 | OCCn1cc2c(Nc3ccc(OC(F)(F)F)cc3)ncnc2n1 | > 10
15 | CCCn1cc2c(Nc3ccc(OC(F)(F)F)cc3)ncnc2n1 | > 10
16 | O=C(c1cccc(-c2cc(Nc3ccc(OC(F)(F)F)cc3)ncn2)c1)N1CCOCC1 | > 10
17 | OCc1cc2c(Nc3ccc(OC(F)(F)F)cc3)ncnc2s1 | > 10
18 | O=C(NCCO)c1cc2c(Nc3ccc(OC(F)(F)F)cc3)ncnc2s1 | > 10
19 | FC(F)(F)Oc1ccc(Nc2cc(-c3ccnc4[nH]ccc34)ncn2)cc1 | 6.85
20 | FC(F)(F)c1ccc(Nc2cc(-c3ccncc3)ncn2)cc1 | > 10
21 | O=C(c1cc2c(Nc3ccc(OC(F)(F)F)cc3)ncnc2s1)N1CCN(N2CCCC2)CC1 | 5.77

Row | SMILES | EC50 [µM]
22 | FC(F)(F)Oc1ccc(Nc2cc(N3CCOCC3)ncn2)cc1 | > 10
23 | FC(F)(F)Oc1ccc(Nc2cncc(NCCN3CCOCC3)n2)cc1 | > 10
24 | COC(=O)c1cc2c(Nc3ccc(OC(F)(F)F)cc3)ncnc2s1 | > 10
25 | FC(F)(F)Oc1ccc(Nc2ncnc3nn(Cc4cccnc4)cc23)cc1 | > 10
26 | FC(F)(F)Oc1ccc(Nc2ncnc3c2cnn3Cc2ccccc2)cc1 | > 10
27 | NC(=O)c1ccccc1-c1cc(Nc2ccc(OC(F)(F)F)cc2)ncn1 | > 10
28 | Cc1nn(C)c(C)c1-c1cc(Nc2ccc(OC(F)(F)F)cc2)ncn1 | > 10
29 | NC(=O)CCn1ccc2c(Nc3ccc(OC(F)(F)F)cc3)ncnc21 | > 10
30 | COc1ccc(Nc2cc(NCCN3CCOCC3)ncn2)cc1 | > 10
31 | Fc1ccc(Nc2cc(-c3ccncc3)ncn2)cc1 | > 10
32 | FC(F)(F)Oc1ccc(Nc2ncnc3c2cnn3C2CCCCC2)cc1 | 9.3
33 | NC(=O)c1cccc(Oc2cc(Nc3ccc(OC(F)(F)F)cc3)ncn2)c1 | > 10
34 | OCCn1ncc2c(Nc3ccc(OC(F)(F)F)cc3)ncnc21 | > 10
35 | CN(c1ccc(OC(F)(F)F)cc1)c1cc(-c2ccncc2)ncn1 | > 10
36 | COc1ccc(Nc2cc(-c3ccncc3)ncn2)cc1 | > 10
37 | FC(F)(F)c1ccc(Nc2cc(NCCN3CCOCC3)ncn2)cc1 | > 10
38 | COCCCNC(=O)CCn1ccc2c(Nc3ccc(OC(F)(F)F)cc3)ncnc21 | > 10
39 | CS(=O)(=O)c1cccc(-c2cc(Nc3ccc(OC(F)(F)F)cc3)ncn2)c1 | > 10
40 | FC(F)(F)Oc1ccc(Nc2ncnc3c2cnn3Cc2cccnc2)cc1 | > 10
41 | NC(=O)c1cccc(-c2cc(Nc3ccc(OC(F)(F)F)cc3)ncn2)c1 | > 10
42 | FC(F)(F)Oc1ccc(Nc2ncnc3nn(Cc4ccccc4)cc23)cc1 | > 10

Row | SMILES | EC50 [µM]
43 | Cc1ccc(C(=O)Nc2cccc(C(F)(F)F)c2)cc1NC(=O)c1cc2c(Nc3ccc(OC(F)(F)F)cc3)ncnc2s1 | 8.9
44 | Cn1cc(-c2cc(Nc3ccc(OC(F)(F)F)cc3)ncn2)cn1 | > 10
45 | Cc1nc(NCCN2CCOCC2)cc(Nc2ccc(OC(F)(F)F)cc2)n1 | 1.11
46 | CNC(=O)c1cccc(-c2cc(Nc3ccc(OC(F)(F)F)cc3)ncn2)c1 | > 10
47 | CCn1ncc2c(Nc3ccc(OC(F)(F)F)cc3)ncnc21 | > 10
48 | FC(F)(F)Oc1ccc(Nc2cc(NCCN3CCOCC3)ncn2)cc1 | > 10
49 | CCn1cc2c(Nc3ccc(OC(F)(F)F)cc3)ncnc2n1 | > 10
50 | FC(F)(F)Oc1ccc(Nc2ncnc3c2ccn3CCN2CCOCC2)cc1 | > 10
51 | NC(=O)Cn1ncc2c(Nc3ccc(OC(F)(F)F)cc3)ncnc21 | 3.3
52 | Cc1c(NCCN2CCOCC2)ncnc1Nc1ccc(OC(F)(F)F)cc1 | > 10
53 | FC(F)(F)Oc1cccc(Nc2cc(NCCN3CCOCC3)ncn2)c1 | > 10
54 | O=C(NCCO)c1cccc(-c2cc(Nc3ccc(OC(F)(F)F)cc3)ncn2)c1 | > 10
55 | FC(F)(F)Oc1ccc(Nc2ncnc(NCCN3CCOCC3)n2)cc1 | > 10
56 | FC(F)(F)Oc1ccc(Nc2ncnc3nn(C4CCCCC4)cc23)cc1 | > 10
57 | FC(F)(F)Oc1ccc(Nc2cc(NCCCN3CCOCC3)ncn2)cc1 | > 10
58 | FC(F)(F)Oc1ccc(Nc2ncnc3c2cnn3Cc2ccncc2)cc1 | > 10
59 | FC(F)(F)Oc1ccc(Nc2cc(-n3ccnc3)ncn2)cc1 | > 10
60 | FC(F)(F)Oc1ccc(-c2cc(NCCN3CCOCC3)ncn2)cc1 | > 10
61 | FC(F)(F)Oc1ccc(Nc2ncnc3[nH]ccc23)cc1 | > 10
62 | Nc1cccc(-c2cc(Nc3ccc(OC(F)(F)F)cc3)ncn2)c1 | > 10
63 | FC(F)(F)Oc1ccc(Nc2cc(-c3cn[nH]c3)ncn2)cc1 | > 10

Row | SMILES | EC50 [µM]
64 | O=C(NCCN1CCOCC1)c1cccc(-c2cc(Nc3ccc(OC(F)(F)F)cc3)ncn2)c1 | > 10
65 | NC(=O)c1cccc(Nc2cc(Nc3ccc(OC(F)(F)F)cc3)ncn2)c1 | > 10
66 | NC(=O)Cn1cc2c(Nc3ccc(OC(F)(F)F)cc3)ncnc2n1 | > 10
67 | O=C(c1cc2c(Nc3ccc(OC(F)(F)F)cc3)ncnc2s1)N1CCC(O)CC1 | > 10
68 | CC(C)(C)n1ncc2c(Nc3ccc(OC(F)(F)F)cc3)ncnc21 | 7.3
69 | FC(F)(F)c1ccc(Nc2cc(-c3ccncc3)ncn2)cn1 | > 10
70 | NS(=O)(=O)c1ccc(-c2cc(Nc3ccc(OC(F)(F)F)cc3)ncn2)cc1 | > 10
71 | FC(F)(F)Oc1ccc(Nc2cc(-c3cnn(Cc4cccnc4)c3)ncn2)cc1 | > 10
72 | FC(F)(F)Oc1ccc(Nc2ccc(NCCN3CCOCC3)nn2)cc1 | > 10
73 | Cc1nc(-c2cc(Nc3ccc(OC(F)(F)F)cc3)ncn2)cs1 | > 10
74 | O=C(c1cc2c(Nc3ccc(OC(F)(F)F)cc3)ncnc2s1)N1CCNCC1 | 4.07
75 | CN1CCN(C(=O)c2cc3c(Nc4ccc(OC(F)(F)F)cc4)ncnc3s2)CC1 | 2.69
76 | FC(F)(F)Oc1ccc(Nc2cc(-c3ccc4[nH]ccc4c3)ncn2)cc1 | > 10
77 | FC(F)(F)Oc1ccc(Nc2cc(-c3cccc4[nH]ccc34)ncn2)cc1 | 3.79
78 | CC(C)Cn1cc(-c2cc(Nc3ccc(OC(F)(F)F)cc3)ncn2)cn1 | > 10
79 | CCCn1ncc2c(Nc3ccc(OC(F)(F)F)cc3)ncnc21 | 6.6
80 | FC(F)(F)Oc1ccc(Nc2cc(-c3ccncc3)ncn2)cc1 | > 10
81 | O=C(O)c1cc2c(Nc3ccc(OC(F)(F)F)cc3)ncnc2s1 | > 10
82 | CCNC(=O)c1cc2c(Nc3ccc(OC(F)(F)F)cc3)ncnc2s1 | > 10
83 | FC(F)(F)Oc1ccc(Nc2ncnc3c2cnn3CC2CCOC2)cc1 (stereo not drawn) | > 10
84 | FC(F)(F)Oc1ccc(Oc2cc(NCCN3CCOCC3)ncn2)cc1 | > 10

assay: Inhibition of Bcr-Abl E255K mutant in mouse BA/F3 cells assessed as cell growth inhibition; conditions: BaF3

Row | EC50 [nM] | SMILES
85 | 360 | CS(=O)(=O)Nc1ccc(-c2cc(Nc3ccc(OC(F)(F)F)cc3)ncn2)cc1
86 | 1610 | OCCn1ncc2c(Nc3ccc(OC(F)(F)F)cc3)ncnc21
87 | 600 | NC(=O)c1cccc(-c2cc(Nc3ccc(OC(F)(F)F)cc3)ncn2)c1
88 | 1220 | FC(F)(F)Oc1ccc(Nc2ncnc3c2ccn3CCN2CCOCC2)cc1
89 | 580 | O=C(NCCO)c1cccc(-c2cc(Nc3ccc(OC(F)(F)F)cc3)ncn2)c1
90 | 520 | FC(F)(F)Oc1ccc(Nc2cc(-c3cn[nH]c3)ncn2)cc1
91 | 500 | CC(C)(C)n1ncc2c(Nc3ccc(OC(F)(F)F)cc3)ncnc21
92 | 310 | NS(=O)(=O)c1ccc(-c2cc(Nc3ccc(OC(F)(F)F)cc3)ncn2)cc1
93 | 1330 | CN1CCN(C(=O)c2cc3c(Nc4ccc(OC(F)(F)F)cc4)ncnc3s2)CC1
